Measurements published in PubChem BioAssay.
The source made the active and inactive calls.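 The calls were made as follows, unless noted: active = NADPH fluorescence slope more negative than the mean of all samples by about 3 SD, 99.7% confidence; inactive = the rest.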

Assays:
[1] = inhibitors of TNFa-induced NFkB p65 translocation, primary screen, imaging, HUVEC, MLSMR starter and 10KST1 sets (AID 438;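 active = inhibition above 20% together with a positive visual image hit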;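 also: compound added about 3h40 before a 20 min TNFalpha stimulation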;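 as to inhibition: signal is the nuclear over cytoplasmic p65 intensity ratio per well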); conditions: HUVEC TNFa-induced p65 nuclear translocation; cell count: measured here: nuclei count (cytotoxicity indicator), at 2.08 µM; inhibition: at 2 µM, stronger effect = higher value, 0% TNFa-plus-vehicle, 100% no-TNFa wells
[2] = reduction of polyQ htt aggregates in cells – imaging, exon1htt(103Q)mCFP cells, high-content imaging, primary screen (AID 483;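 active = visual image review flags a hit and inhibition of aggregation exceeds 20%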;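 also: compound exposure lasted 3 days before fixation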;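 as to nuclei count: percent of the per-plate median nuclei count of sample wells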); conditions: exon1htt(103Q)mCFP cell line, aggregate imaging, at 2 µM; inhibition of aggregation: stronger effect = higher value; nuclei count: measured here: cell count, toxicity
[3] = endothelial E-selectin expression blockers – imaging, HUVEC, immunofluorescence, MLSMR starter and 10KST1 sets, primary screen (AID 487;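 active = visually confirmed hit in the image check and inhibition above 20%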;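 as to inhibition: signal is fraction of cell area covered by stained E-selectin grains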;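 as to nuclei count: 100% = median nuclei count of all wells on the same plate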); conditions: HUVEC TNFalpha-induced E-selectin immunofluorescence imaging, at 2 µM; inhibition: stronger effect = higher value; nuclei count: measured here: cell number, toxicity
[4] = biological target: Voltage-gated potassium channel subunit beta-2 (Rattus norvegicus) (UniProt P62483); assay: inhibitors of rat Kvbeta2 reductase activity – biochemical, NADPH fluorescence, primary screen (AID 622;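 active = fluorescence slope higher than the sample average by over 3 SD, cut at about -0.22 in these data, passing the limit was not always enough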;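 also: slope of raw intensity against log time taken from 70 to 1610 s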); conditions: recombinant KvBeta, 4-cyanobenzaldehyde reduction, at 10 µM, stronger effect = higher value
[5] = biological target: Voltage-gated potassium channel subunit beta-2 (Rattus norvegicus) (UniProt P62483); assay: enhancers of rat Kvbeta2 NADPH turnover – biochemical, NADPH fluorescence, primary screen (AID 623); conditions: Recombinant KvBeta, NADPH fluorescence decrease slope, 10 min; at 10 µM; stronger effect = lower value;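 also: fluorescence intensity change per second fitted from 20 to 320 s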
[6] = biological target: Alpha-2C adrenergic receptor (Homo sapiens) (UniProt P18825); assay: compounds altering alpha2C-coupled GIRK flux – cell-based, HEK293 alpha2C/GIRK1/2, thallium flux, primary screen (AID 624;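 active = fluorescence slope after compound addition differing from the mean of all screened samples at 99.7% confidence, in either direction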;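 also: slope of fluorescence ratio to pre-addition baseline per second over 15 to 24 s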); conditions: thallium flux BTC fluorescence, at 10 µM, actives lie on both sides
[7] = inhibitors of larval lipid processing in zebrafish, primary screen, whole organism, PED6 fluorescence, gall bladder and intestine (AID 686;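 active = a full or partial loss of lipid-probe fluorescence in the fish gall bladder, intestine or both, judged by eye; inactive = no fluorescence loss, or compound toxic to the fish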;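 also: larvae 5 to 7 days old with five fish per well; signal comes from phospholipase A2 cleavage of quenched PED6 carried via bile; overnight exposure to compound and PED6 before scoring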); conditions: Zebrafish larvae PED6 lipid processing, fluorescence scoring; screened at 20 µM (by protocol)
Method in brief: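 system = live zebrafish larvae aged 5-7 days, whole organism | probe or stimulus = ingested quenched lipid PED6 at 100 nM | doses = 20 µM single dose | timing = overnight exposure | detection = fluorescence microscopy with visual scoring of gall bladder and intestine | read-out = visual per-well fluorescence inhibition score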

[8] = blockers of RIG-like receptor reporter activation – cell-based, Sendai virus stimulus, luciferase, 10K MLSCN set, TLR/RLR signaling modifier project, primary screen (AID 602276;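 active = inhibition at or above 50% at 10 µM; inactive = inhibition below 50%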;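 also: firefly luciferase from ISG56 promoter only with Renilla not read in this screen; 0% = Sendai virus plus DMSO and 100% = medium plus DMSO without virus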); conditions: HEK293 RL24 IRF3 luciferase reporter, at 10 µM, stronger effect = higher value
[9] = TLR3 IRF3 reporter activation blockers – cell-based, poly I:C stimulus, luciferase, 10K MLSCN set, primary screen (AID 602277;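 active = inhibition of the reporter signal at or above 50%; inactive = inhibition below 50%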); conditions: HEK293-TLR3 RL24 IRF3 luciferase reporter, at 10 µM, stronger effect = higher value

Voltage-gated potassium channel subunit beta-2 (Rattus norvegicus), sequence (P62483 whole entry, looked up): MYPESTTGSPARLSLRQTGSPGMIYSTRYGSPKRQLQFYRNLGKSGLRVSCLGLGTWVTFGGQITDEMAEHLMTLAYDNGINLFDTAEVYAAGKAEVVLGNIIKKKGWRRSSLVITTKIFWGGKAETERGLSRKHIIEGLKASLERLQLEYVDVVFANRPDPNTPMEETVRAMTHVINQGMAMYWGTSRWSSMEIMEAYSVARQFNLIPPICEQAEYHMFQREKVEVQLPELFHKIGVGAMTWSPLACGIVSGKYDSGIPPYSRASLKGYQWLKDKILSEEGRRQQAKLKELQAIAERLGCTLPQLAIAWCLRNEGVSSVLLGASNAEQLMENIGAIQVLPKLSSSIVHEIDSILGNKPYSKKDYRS
Alpha-2C adrenergic receptor (Homo sapiens), sequence (P18825 whole entry, looked up): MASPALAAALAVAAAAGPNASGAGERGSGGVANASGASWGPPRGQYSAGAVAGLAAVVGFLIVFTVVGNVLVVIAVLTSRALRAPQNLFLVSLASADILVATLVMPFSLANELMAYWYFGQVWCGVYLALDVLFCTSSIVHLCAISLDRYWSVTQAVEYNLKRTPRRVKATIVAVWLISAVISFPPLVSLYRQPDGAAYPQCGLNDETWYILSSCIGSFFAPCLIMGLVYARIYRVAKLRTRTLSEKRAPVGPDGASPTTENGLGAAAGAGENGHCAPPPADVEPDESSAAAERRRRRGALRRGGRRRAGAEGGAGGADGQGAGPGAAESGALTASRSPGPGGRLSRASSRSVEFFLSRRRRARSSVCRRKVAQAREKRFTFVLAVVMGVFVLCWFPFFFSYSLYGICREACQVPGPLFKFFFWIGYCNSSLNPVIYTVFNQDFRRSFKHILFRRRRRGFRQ

CCC(=O)Oc1ccc(C/C(=N\O)c2ccc(O)cc2O)o1
inactive: inhibition [1] 1.5% | inhibition of aggregation [2] 24.3% | inhibition [3] -54.6% | fluorescence slope [4] -0.502 | NADPH fluorescence slope [5] 4.5e-05 | slope [6] 0.00444 | outcome [7] | inhibition [8] -8.2% | inhibition [9] -21.3%
115%: nuclei count [3]
405: cell count [1]
95.9%: nuclei count [2]

Cc1nc2ncnn2c(N2CCC(C(=O)NCC3CCCO3)CC2)c1Cc1ccccc1 (stereo unspecified)
112%: nuclei count [3]
97%: nuclei count [2]
642: cell count [1]
inactive: inhibition [1] -10.1% | inhibition of aggregation [2] -26.5% | inhibition [3] -143% | fluorescence slope [4] -0.407 | NADPH fluorescence slope [5] -2.8e-05 | slope [6] 0.00509 | outcome [7] | inhibition [8] 8.8% | inhibition [9] 19.2%

Cc1cc(C)c(NC2=NCC(=O)N2C2CCCCC2)c(C)c1
114%: nuclei count [3]
122%: nuclei count [2]
638: cell count [1]
inactive: inhibition [1] -2.2% | inhibition of aggregation [2] 5.3% | inhibition [3] -32.7% | fluorescence slope [4] -0.389 | NADPH fluorescence slope [5] 1.7e-05 | slope [6] 0.00607 | outcome [7] | inhibition [8] -0.88% | inhibition [9] -0.177%

O=C(OC1CCc2ccccc2C1=O)c1ccccc1O (stereo unspecified)
304: cell count [1]
100%: nuclei count [2]
106%: nuclei count [3]
inactive: inhibition [1] 3.8% | inhibition of aggregation [2] -0.1% | inhibition [3] -86.8% | fluorescence slope [4] -0.386 | NADPH fluorescence slope [5] -5.3e-05 | slope [6] 0.00569 | outcome [7] | inhibition [8] -5.07% | inhibition [9] -40.5%

Cc1ccc(S(=O)(=O)N2CCN(c3nc(C)nc4sc(C)c(C)c34)CC2)cc1
108%: nuclei count [3]
345: cell count [1]
inactive: inhibition [1] 10.5% | inhibition of aggregation [2] -6.6% | inhibition [3] -191% | fluorescence slope [4] -0.387 | NADPH fluorescence slope [5] -5.6e-05 | slope [6] 0.0062 | outcome [7] | inhibition [8] 5.42% | inhibition [9] 4.33%
110%: nuclei count [2]

COc1cc2cc(C(c3nnnn3C3CCCC3)N3CCCCCC3)c(=O)[nH]c2cc1OC (stereo unspecified)
75%: nuclei count [2]
73.4%: nuclei count [3]
inactive: inhibition [1] -13.3% | inhibition of aggregation [2] 22.5% | inhibition [3] 40.8% | fluorescence slope [4] -0.351 | NADPH fluorescence slope [5] -7.3e-05 | slope [6] 0.00516 | outcome [7] | inhibition [8] 17% | inhibition [9] 20.8%
477: cell count [1]

COC(=O)c1cccc(NC(=O)CN2CCN(Cc3ccccc3)CC2)c1
382: cell count [1]
inactive: inhibition [1] -6.1% | inhibition of aggregation [2] -15.3% | inhibition [3] -28.9% | fluorescence slope [4] -0.372 | NADPH fluorescence slope [5] -9.8e-07 | slope [6] 0.0056 | outcome [7] | inhibition [8] 12.8% | inhibition [9] 14.9%
121%: nuclei count [3]
124%: nuclei count [2]

COc1ccccc1CNC(=O)C(C)NS(=O)(=O)c1ccccc1 (stereo unspecified)
295: cell count [1]
107%: nuclei count [2]
inactive: inhibition [1] -11.3% | inhibition of aggregation [2] -13.2% | inhibition [3] -11.2% | fluorescence slope [4] -0.406 | NADPH fluorescence slope [5] 2.3e-06 | slope [6] 0.00647 | outcome [7] | inhibition [8] -0.773% | inhibition [9] 1.85%
78%: nuclei count [3]

COc1ccccc1NC(=O)CSc1nnc(Cn2nnc(-c3ccccc3)n2)n1-c1ccccc1
inactive: inhibition [1] -12.5% | inhibition of aggregation [2] 5.6% | inhibition [3] -50.5% | fluorescence slope [4] -0.452 | NADPH fluorescence slope [5] -5.2e-05 | slope [6] 0.00589 | outcome [7] | inhibition [8] 19.9% | inhibition [9] 14.5%
104%: nuclei count [2]
119%: nuclei count [3]
644: cell count [1]

COc1ccc(CN(C(=O)CN2C(=O)COc3ccccc32)C2CCCC2)c(OC)c1
658: cell count [1]
102%: nuclei count [2]
104%: nuclei count [3]
inactive: inhibition [1] -3.5% | inhibition of aggregation [2] -4.6% | inhibition [3] 4.9% | fluorescence slope [4] -0.435 | NADPH fluorescence slope [5] -6.2e-05 | slope [6] 0.00491 | outcome [7] | inhibition [8] 21.9% | inhibition [9] 26.4%

Cc1sc2nc3n(c(=O)c2c1C)NC(=O)CC3
744: cell count [1]
66.7%: nuclei count [2]
85%: nuclei count [3]
inactive: inhibition [1] -7.3% | inhibition of aggregation [2] -15% | inhibition [3] 32.1% | fluorescence slope [4] -0.421 | NADPH fluorescence slope [5] -2.9e-05 | slope [6] 0.0069 | outcome [7] | inhibition [8] 16.2% | inhibition [9] 12.8%

C#CCOC(=O)C1C2C=CC(C2)C1C(=O)O (stereo unspecified)
inactive: inhibition [1] 9.9% | inhibition of aggregation [2] 7.3% | inhibition [3] -317% | fluorescence slope [4] -0.341 | NADPH fluorescence slope [5] -6.5e-05 | slope [6] 0.00609 | outcome [7] | inhibition [8] 4.82% | inhibition [9] 0.62%
87.7%: nuclei count [2]
115%: nuclei count [3]
394: cell count [1]

O=c1c2cnn(-c3ccccc3)c2ncn1/N=C/c1ccncc1
476: cell count [1]
119%: nuclei count [2]
108%: nuclei count [3]
inactive: inhibition [1] -7.8% | inhibition of aggregation [2] 3.3% | inhibition [3] -71.4% | fluorescence slope [4] -0.378 | NADPH fluorescence slope [5] -5.9e-05 | slope [6] 0.00444 | outcome [7] | inhibition [8] 11.6% | inhibition [9] 11.3%
